Results as given in ChEMBL document CHEMBL1130108, “Synthesis of nonhydrolyzable analogues of thiazole-4-carboxamide and benzamide adenine dinucleotide containing fluorine atom at the C2' of adenine nucleoside: induction of K562 differentiation and inosine monophosphate dehydrogenase inhibitory activity” (J Med Chem, 1997).
Values joined by “and” are separate entries in the source; they are usually repeats but may differ in a detail not shown here. Equal values may be shown once.

Experiments:
[1] = molecular target: Inosine-5'-monophosphate dehydrogenase 2 (Homo sapiens, UniProt P12268); test: The compound was assayed to determine the inhibitory activity against human Inosine-5'-monophosphate dehydrogenase 2
K562 [2] = test: The concentration used to induce differentiation in K562 cells; type: functional, cell-based; settings: Homo sapiens
Summary of the method: (§1)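 K562 erythroleukemia cells incubated with analogue; differentiation scored as fraction of benzidine-positive cells; percent benzidine-positive cells normalized by dividing by the analogue concentration applied.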

[3] = Percentage of benzidine positive cells is divided by the concentration used.; type: functional; parameters: unit not given here; summary of the method: as §1
K562 [4] = test: The ability to induce differentiation in K562 cells was estimated by determining the fraction of benzidine positive cells converted following incubation with the compound.; type: functional, Homo sapiens; summary of the method: as §1
K562 [5] = test: Antiproliferative activity against K562 erythroid leukemic cells was determined.; type: functional, cell-based; settings: Homo sapiens
K562 [6] = test: The concentration used.; type: functional, cell-based; settings: Homo sapiens; summary of the method: as §1
K562 [7] = test: Antiproliferative activity against K562 erythroid leukemic cells was determined; NE=no effect; type: functional, cell-based, Homo sapiens

| IC50 [1] | IC50 (K562 [5]) | IC50 (K562 [7]) | SMILES | Concentration (K562 [2]) | Concentration [3] | Positive cells (K562 [4]) | Concentration (K562 [6]) |
| --- | --- | --- | --- | --- | --- | --- | --- |
| 0.3 µM | 11 µM |  | NC(=O)c1csc([C@@H]2O[C@H](COP(=O)(O)C(F)(F)P(=O)(O)OC[C@@H]3O[C@H](n4cnc5c(N)ncnc54)[C@@H](O)[C@H]3O)[C@@H](O)[C@H]2O)n1 | 14 µM | 3.4 | 48% |  |
| 0.7 µM | 3.2 µM |  | NC(=O)c1csc([C@@H]2O[C@H](COP(=O)(O)OP(=O)(O)OC[C@@H]3O[C@H](n4cnc5c(N)ncnc54)[C@@H](O)[C@H]3F)[C@@H](O)[C@H]2O)n1 | 2.5 µM | 10.4 | 26% |  |
| 0.8 µM | 68 µM |  | NC(=O)c1cccc([C@@H]2O[C@H](COP(=O)(O)CP(=O)(O)OC[C@@H]3O[C@H](n4cnc5c(N)ncnc54)[C@@H](O)[C@H]3O)[C@@H](O)[C@H]2O)c1 | 15 µM | 0.6 and 0.8 |  | 60 µM |
| 2.6 µM | 3.8 µM |  | NC(=O)c1csc([C@@H]2O[C@H](COP(=O)(O)OP(=O)(O)OC[C@@H]3O[C@H](n4cnc5c(N)ncnc54)[C@@H](F)[C@H]3O)[C@@H](O)[C@H]2O)n1 | 13 µM | 10.4 | 56% |  |
| 0.11 µM | 18 µM |  | NC(=O)c1csc([C@@H]2O[C@H](COP(=O)(O)CP(=O)(O)OC[C@@H]3O[C@H](n4cnc5c(N)ncnc54)[C@@H](O)[C@H]3O)[C@@H](O)[C@H]2O)n1 | 14.3 µM |  | 35% |  |
| 175 µM |  | Not Active | NC(=O)c1cccc([C@@H]2O[C@H](COP(=O)(O)CP(=O)(O)OC[C@@H]3O[C@H](n4cnc5c(N)ncnc54)[C@H](F)[C@H]3O)[C@@H](O)[C@H]2O)c1 | 75 µM | 0.1 | 9% |  |
|  | 3.7 µM |  | NC(=O)c1csc([C@H]2O[C@@H](COP(=O)(O)OP(=O)(O)OC[C@H]3O[C@@H](n4cnc5c(N)ncnc54)[C@H](O)[C@@H]3O)[C@H](O)[C@@H]2O)n1 | 15 µM |  | 70% |  |
| 6 µM | 70 µM |  | NC(=O)c1csc([C@@H]2O[C@H](COP(=O)(O)CP(=O)(O)OC[C@@H]3O[C@H](n4cnc5c(N)ncnc54)[C@H](F)[C@H]3O)[C@@H](O)[C@H]2O)n1 | 14 µM | 0.7 | 9.5% |  |
| 0.8 µM | 13 µM |  | NC(=O)c1csc([C@@H]2O[C@H](COP(=O)(O)C(F)(F)P(=O)(O)OC[C@@H]3O[C@H](n4cnc5c(N)ncnc54)[C@H](F)[C@H]3O)[C@@H](O)[C@H]2O)n1 | 13 µM | 3.1 | 40% |  |
|  | 3 µM |  | NC(=O)c1csc([C@@H]2O[C@H](CO)[C@@H](O)[C@H]2O)n1 [TIAZOFURIN] | 15 µM |  | 80% |  |
